Results from different studies.
Compare with care: the assays were run in different laboratories.
Target: Homeodomain-interacting protein kinase 1 (HIPK1, Homo sapiens, UniProt Q86Z02)

Cc1ccc(NC(=O)c2ccnc(C(F)(F)F)c2)cc1-c1cc(OCCO)nc(N2CCOCC2)c1  remaining binding (binding, competition with immobilised ligand; 1 µM): 93%
COc1ccc2oc(-c3ccc4nc(N)oc4c3)c/c(=N\c3ccccc3NC(=O)CCN)c2c1  remaining binding (binding; 1 µM): 103%
C1=C/COCc2cc(ccc2OCCN2CCCC2)Nc2nccc(n2)-c2cccc(c2)COC/1  remaining binding (binding; 0.1 µM): 6.7%
C[C@H]1CC[C@H](n2c3cnccc3c3cnc(Nc4ccc5c(n4)CCN(C(=O)CO)C5)nc32)CC1  remaining binding (binding, competition with immobilised ligand; 1 µM): 45%
C=CC(=O)N1CCC[C@@H](n2nc(-c3ccc(Oc4ccccc4)cc3)c3c(N)ncnc32)C1  inhibition (enzyme activity, inhibitor; 1 µM): 22%
C#Cc1cc(-c2cc(Nc3nc(N[C@@H](C)c4ccc(F)cn4)ncc3Cl)n[nH]2)ccc1C=O  inhibition (enzyme activity, inhibitor; 0.2 µM): 22.6%
CCCCC(=O)Nc1ccc(-c2ccc3ncn(CCC)c(=O)c3c2)cn1  remaining binding (binding, competition with immobilised ligand; 0.5 µM): 88%
C=CC(=O)N1CCC([C@@H]2CCNc3c(C(N)=O)c(-c4ccc(Oc5ccccc5)cc4)nn32)CC1  inhibition (enzyme activity, inhibitor; 1 µM): 26%
